From ChEMBL document CHEMBL1139390, “Synthesis and biological studies of different duocarmycin based glycosidic prodrugs for their use in the antibody-directed enzyme prodrug therapy” (J Med Chem, 2009)

Experiments:
A549 [1] = experiment: Cytotoxicity against human A549 cells after 24 hrs by HTCFA; type: functional, cell-based; settings: A549, 24 h
In short: (§1)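 Clonogenic (HTCFA) assay on adherent A549 cells seeded in triplicate at 10^2–10^5 cells per well; after 24 h, medium replaced by serum-free UltraCulture and cells exposed 24 h to 6–8 concentrations from fresh DMSO solutions (final DMSO 1%).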

A549 [2] = experiment: Cytotoxicity against human A549 cells after 24 hrs in presence of cleaving enzyme by HTCFA; type: functional, cell-based; settings: A549, 24 h; in short: as §1
A549 [3] = experiment: Ratio of IC50 for human A549 cells to IC50 for human A549 cells in presence of cleaving enzyme; type: functional
In short: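 QIC50 is the IC50 of the prodrug alone divided by its IC50 with the cleaving glycosidase present. Both values come from the 24 h exposure A549 clonogenic assay with 9–10 days of outgrowth and methylene blue colony counts.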

[4] = Stability in ultraculture medium after 24 hrs by HPLC-MS; type: physicochemical; settings: read-out: Stability
In short: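 Compound held in UltraCulture medium at 37 °C for 24 h. The fraction remaining was quantified by HPLC-MS peak area (AUC) on a C12 reversed-phase column.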

SMILES	IC50 (A549 [1])	IC50 (A549 [2])	Ratio IC50 (A549 [3])	remaining at 24 h [4]
C[C@H]1[C@@H]2CN(C(=O)c3cc4cc(OCCN(C)C)ccc4[nH]3)C3=CC(=O)c4ccccc4[C@@]312	0.75 nM			
C[C@@H](Cl)[C@@H]1CN(C(=O)c2cc3cc(OCCN(C)C)ccc3[nH]2)c2cc(O[C@@H]3O[C@H](CO)[C@H](O)[C@H](O)[C@H]3O)c3ccccc3c21	3600 nM	0.8 nM	4800	27%
C[C@@H](Cl)[C@@H]1CN(C(=O)c2cc3cc(OCCN(C)C)ccc3[nH]2)c2cc(O)c3ccccc3c21	0.75 nM			
